High-throughput results from PubChem.
HCT116 PTEN-null: growth suppressors of cells with PTEN tumor suppressor deletion. HCT116 PTEN-null viability, CellTiter-Glo, 60 h; hits give low values. viability, % at 10 µM. 1.2% of 140,000 active. AID 827;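 active = viability at or below a set limit, 4 SD under the median of all tested compounds, cut at about 3.7% in these data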;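 also: PTEN knockout HCT116 line with beta catenin targeted HCT116 as companion control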
bCat KO growth: beta-catenin-lacking colon tumor cell growth suppression. HCT116 beta-catenin knockout viability, CellTiter-Glo, 60 h; hits give low values. viability, % at 10 µM. 1.5% of 140,000 active. AID 818;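 active = viability at or under a set limit, the compound median less 4 SD, cut at about 6% in these data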;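 also: 0% = Hyamine 1622 control at 20 µM and 100% = untreated cell control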
Pyk2 oligo antag: antagonists of human Pyk2 oligomerization. Q14289. Q293 cells, Pyk2 FERM NanoBiT luminescence; hits give low values. z-score (the deposit names both 25 µM and 10 µM). 0.83% of 99,000 active. AID 1347419;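 active = Z-score of -3 or lower, scaled per plate to the spread of control and sample wells; inactive = z-score above -3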;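 also: negative z-score means lost luminescence so less FERM oligomerization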
Target sequence (Q14289 whole entry, looked up): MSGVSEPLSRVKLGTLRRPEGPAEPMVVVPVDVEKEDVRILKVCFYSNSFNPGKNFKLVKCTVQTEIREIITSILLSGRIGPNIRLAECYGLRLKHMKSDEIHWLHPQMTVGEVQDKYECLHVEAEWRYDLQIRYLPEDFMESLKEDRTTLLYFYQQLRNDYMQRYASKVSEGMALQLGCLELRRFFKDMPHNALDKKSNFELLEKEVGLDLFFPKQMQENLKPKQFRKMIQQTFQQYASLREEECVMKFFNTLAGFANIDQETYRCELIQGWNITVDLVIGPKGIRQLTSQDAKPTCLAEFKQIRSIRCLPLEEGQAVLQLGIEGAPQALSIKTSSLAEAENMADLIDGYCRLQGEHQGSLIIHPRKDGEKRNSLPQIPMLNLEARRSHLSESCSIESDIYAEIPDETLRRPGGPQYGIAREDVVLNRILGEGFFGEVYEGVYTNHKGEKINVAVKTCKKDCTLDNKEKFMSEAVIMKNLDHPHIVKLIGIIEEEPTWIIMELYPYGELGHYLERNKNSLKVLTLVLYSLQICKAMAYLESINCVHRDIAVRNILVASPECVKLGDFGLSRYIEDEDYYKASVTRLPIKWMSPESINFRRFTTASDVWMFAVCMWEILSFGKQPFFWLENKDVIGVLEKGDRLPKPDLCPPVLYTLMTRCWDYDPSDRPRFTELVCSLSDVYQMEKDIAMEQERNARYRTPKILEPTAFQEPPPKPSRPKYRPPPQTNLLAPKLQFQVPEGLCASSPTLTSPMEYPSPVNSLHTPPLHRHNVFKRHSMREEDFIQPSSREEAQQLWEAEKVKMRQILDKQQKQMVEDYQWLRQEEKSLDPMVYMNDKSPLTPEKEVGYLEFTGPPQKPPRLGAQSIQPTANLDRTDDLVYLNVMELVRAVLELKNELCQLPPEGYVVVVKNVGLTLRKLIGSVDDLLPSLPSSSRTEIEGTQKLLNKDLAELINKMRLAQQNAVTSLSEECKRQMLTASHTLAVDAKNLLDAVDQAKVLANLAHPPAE
Lung fibro prol: blocks proliferation of human lung fibroblasts; LL 47 human lung fibroblast viability, ATP luminescence; hits give low values; viability, % at 10 µM; 1.1% of 85,000 active;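 active = viability at or below 50% in the single dose screen; inactive = viability above 50%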;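 also: compound exposure lasted 72 h before the ATP readout; 100% = median luminescence of untreated cell-only wells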
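Material: Human LL 47 lung fibroblast cells | Input: 1,150 cells/well | Buffer or medium: IMEM plus 15% FBS | Compound dosing: 0.1% DMSO in all compound wells | Times: Overnight cell rest, 72 h compound treatment at 37 °C | Signal: CellTiter-Glo luminescence measuring cellular ATP | Measure: % viability versus median cells-only luminescence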
H69AR inhibit: blocks growth of human H69AR lung tumor cells; H69AR lung tumor viability, ATP luminescence, 72 h; hits give low values; viability, % at 10 µM; 6% of 85,000 active; AID 598;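 active = viability at or below 40%; inactive = viability above 40%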;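 also: multidrug resistant small cell line overexpressing MRP-1 efflux transporter; 100% = mean luminescence of untreated control wells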
HUVEC prolif 384: blocks proliferation of human endothelial cells. 1.1% of 86,000 active. viability, % at 10 µM (by protocol). HUVEC proliferation, CellTiter-Glo luminescence, 72 h; hits give low values. AID 648;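 active = viability at or below 30%; inactive = viability above 30%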;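 also: 100% = median luminescence of DMSO-only cell control wells on each plate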
Numbers without * were called inactive; / = not tested or not shown. The entries come from a sample that favours hits as a whole.

SMILES	HCT116 PTEN-null	bCat KO growth	Pyk2 oligo antag	Lung fibro prol	H69AR inhibit	HUVEC prolif 384
O=C(CSc1nnc2c3ccccc3c3ccccc3c2n1)Nc1ccccc1	35	38	/	/	/	/
COc1ccc(OC)c(/C=C/C(=O)N2C(=O)c3cccc(N)c3C2=O)c1	76	62	/	/	/	/
Cc1nc(NC2=NCN(CCc3ccccc3)CN2)nc2c(C)cccc12	/	/	/	32*	5.5*	1.7*
CCC(C)(C)n1nnnc1C(c1ccncc1)N1CCC(Cc2ccccc2)CC1 (stereo unspecified)	80	94	-3.1*	102	87	91
O=C(CC12CCC(CC1)C2)NCc1ccc2c(c1)OCO2	93	95	0.15	104	101	98
CCCCC(=O)Nc1sc2c(c1-c1nc3ccccc3s1)CCN(C(C)=O)C2	16	19	/	/	/	/
Cc1cc(Cl)ccc1OCCCC(N)=O	103	97	2.1	42*	111	86
O=C1Nc2ccccc2/C1=C/C(=O)c1cccs1	1.6*	2.0*	-0.86	34*	0.7*	68
Cc1cc2cc(C(c3nnnn3CC3CCCO3)N3CCCc4ccccc43)c(=O)[nH]c2cc1C (stereo unspecified)	77	69	0.5	99	103	79
O=C(NCCCN1CCOCC1)c1c(O)c2cc(Br)cc(Br)c2[nH]c1=O	/	/	0.47	100	18*	102
COc1ccc(C(=O)O/N=C(\N)Cc2ccc(Cl)cc2)cc1OC	2.4*	0.9*	0.22	/	/	/
O=C1C(Cl)=C(NCCCO)C(=O)c2ccccc21	11	11	-0.84	104	7.4*	96
O=C(CN1CCN(S(=O)(=O)c2ccc(Br)cc2)CC1)Nc1ccc2c(c1)OCCO2	94	95	-1.5	98	17*	88
CC1(C)CC(=O)C=C(NC2=CC3OC(c4ccccc4)OCC3OC2=O)C1 (stereo unspecified)	103	95	/	/	/	/
C=CCSc1nc2ccccc2n1C(=O)/C=C/c1ccc(OC)c(OC)c1	1.8*	1.8*	-1.5	/	/	/
Cc1ccccc1-c1cc(C(=O)Nc2sc(C(=O)OC(C)C)c(C)c2C#N)c2ccccc2n1	10	14	-3.9*	/	/	/
O=C(CSc1nnc2c3ccccc3c3ccccc3c2n1)Nc1ccccc1F	1.9*	2.2*	-0.66	/	/	/
Cc1cc(NC(c2cccnc2)c2ccc3cccnc3c2O)no1 (stereo unspecified)	5	4.3*	-1.6	3.9*	31*	57
COc1ccccc1N1C(=O)C2ON(c3ccccc3)C(c3ccc(N(C)C)cc3)C2C1=O (stereo unspecified)	94	99	/	107	11*	81
COc1ccc(CC(=O)Nc2cccc(-c3nnc(-c4ccc(C)cc4)o3)c2)cc1OC	18	14	-2.5	/	/	/
Cc1ccc(-c2nnc(SCC(=O)N/N=C/c3ccc(C)s3)n2-c2ccccc2)cc1	106	105	/	/	/	/
COc1ccc(N=C2S/C(=C\c3ccc(N4CCOCC4)o3)C(=O)N2CCc2c[nH]c3ccccc23)cc1	1.6*	1.9*	-2.4	/	/	/
CCOc1ccc(S(=O)(=O)N2c3ccccc3CC2C)cc1 (stereo unspecified)	13	13	-1.8	52	25*	48
CC(C)CNC(=O)c1cc2nc3c(c(C(F)(F)F)n2n1)CCc1ccccc1-3	98	112	-0.33	107	78	125
O=C(OCC(=O)C12CC3CC(CC(C3)C1)C2)c1cccnc1Cl	97	82	/	/	/	/
SMILES	HCT116 PTEN-null	bCat KO growth	Pyk2 oligo antag	Lung fibro prol	H69AR inhibit	HUVEC prolif 384
Cn1c(N)c(C(=O)CCl)c(=O)n(C)c1=O	94	85	/	76	3.0*	89
CCOc1cccc(C(=O)Nc2ccc3oc(Cc4ccc(Cl)cc4)nc3c2)c1	45	34	0.87	85	24*	73
Clc1ccc(CO/N=C2\CCCc3nonc32)c(Cl)c1	88	92	/	/	/	/
COc1ccc(C(C[N+](=O)[O-])c2c(C)[nH]c3ccccc23)cc1OC (stereo unspecified)	85	79	/	/	/	/
CCOc1ccccc1C(=O)Nc1cc(Cl)ccc1O	66	57	-3.7*	99	30*	50
Cc1ccc2c(CC(=O)Nc3ccc(N4CCN(C)CC4)cc3C)coc2c1	44	46	-0.14	69	22*	15*
Cc1ccc(C(=O)N/C(=C\c2ccc(-c3ccc(Br)cc3)o2)C(=O)NC2CCS(=O)(=O)C2)cc1 (stereo unspecified)	87	82	/	/	/	/
CCOC(=O)C(C(=O)OCC)c1cc(Br)c2noc3c2c1C(=O)c1ccccc1-3	1.1*	1.3*	-0.64	/	/	/
CC(C)(C)N=Cc1cc(-c2ccccc2)sc1O	88	98	-0.22	100	99	106
Cc1cccc(S(=O)(=O)Nc2cccc(-c3cn4ccsc4n3)c2)c1	90	96	-2.1	/	/	/
CCN(CC)c1nc(C)nc2c1cnn2CCc1ccccc1	84	78	-1.7	/	/	/
CCOC(=O)c1c(CSc2ccccc2)n(C)c2cc(Br)c(OCC(O)CNC(CO)(CO)CO)cc12 (stereo unspecified)	2.1*	1.5*	/	/	/	/
CCCCS(=O)CC(COCc1ccccc1)OC(=O)CSc1nc(C)cc(C)n1 (stereo unspecified)	96	96	0.9	99	95	95
CC1(C)CC(=O)c2sc(NC(=O)CCS(=O)(=O)c3ccccc3)nc2C1	3.7*	3.6*	/	50	1.1*	78
O=C(O)c1ccccc1-c1ccccc1C(=O)NCCCO	96	89	0.28	93	67	96
Clc1cccc(N2CCN(Cc3nc(-c4ccccc4)no3)CC2)c1	99	90	/	96	102	99
c1ccc(C(Cc2nc(-c3cccnc3)no2)c2ccccc2)cc1	79	84	-1.8	102	81	113
Cn1c(=O)[nH]c(=O)c2c1nc(Br)n2Cc1ccccc1Cl	78	89	-0.11	97	27*	101
CCOC(=O)c1[nH]c2ccccc2c1NC(=O)c1ccc2c(c1)OCO2	90	86	/	78	22*	81
Cc1cccc(NC(=S)N/N=C/c2cccc([N+](=O)[O-])c2)c1	102	95	0.88	/	/	/
COc1ccc(Cl)cc1N(CC(=O)NC(C(C)C)C(C)C)S(C)(=O)=O	87	89	1.1	/	/	/
CCC(=O)Nc1cc(C(=O)OC(C(=O)c2ccc(C)c(C)c2)c2ccccc2)ccc1C (stereo unspecified)	67	73	-1.7	/	/	/
C=CCn1c(SCC(=O)Nc2nc(C)cs2)nnc1C(NC(=O)c1ccccc1)C(C)C (stereo unspecified)	96	94	0.64	100	14*	93
Cc1cccc(-c2c3c(=O)n(C)c(=O)n(C)c3cn2C(C)(C)C)c1	94	86	-0.44	86	59	89
Cc1ccc(C2CC(C(F)F)n3ncc(C(=O)Nc4cnn(Cc5ccccc5C)c4)c3N2)cc1 (stereo unspecified)	2.1*	1.8*	-0.65	63	14*	16*
CC1(C(=O)c2ccccc2)C2c3c(ccc4ccccc34)OC(=O)C21C(=O)N1CCOCC1 (stereo unspecified)	90	96	-0.72	/	/	/
O=C(COC(=O)c1cc([N+](=O)[O-])ccc1NCCO)c1ccccc1	104	91	/	/	/	/
Cc1ccc2c(n1)sc1c(-c3ccc(Br)cc3)c(C#N)c(N)nc12	3.2*	9	-1.1	/	/	/
CN1CCN(C2=C(Cl)C(=O)N(C3CCCCC3)C2=O)CC1	85	80	-0.29	92	45	60
